Tests used:
[1] = tested on: brain MT; test: microPET imaging in mice, baseline and blocking; assay type: in vivo, athymic nude male mice
Procedure, shortened: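 Mice were anaesthetised and transmission-scanned on a Trifoil PET/CT. The [11C] tracer (50 ± 10 μCi) was given by tail vein, followed by 60 min dynamic acquisition. Images were reconstructed with attenuation correction, Fourier rebinning and filtered back-projection, and summed over 0–60 min. In blocking scans, unlabelled test compound (5 mg/kg iv) was given before the tracer, with n = 3.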

[2] = Stability in ethanol–saline formulation; assay type: physicochemical; conditions: 5% ethanol–saline formulation, sterile conditions, 4 h, n = 4
Procedure, shortened: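 The stability of the [11C]-labelled test compound was checked by reverse-phase HPLC with photodiode-array and sodium iodide radioactivity detectors.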

[3] = Baseline ex vivo biodistribution; assay type: in vivo, male white mice; conditions: mouse brain, followed by gradual washout
[4] = Lipophilicity by shake flask method; assay type: physicochemical; conditions: 1-octanol / phosphate buffer, n = 4
Procedure, shortened: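 The [11C]-labelled test compound was partitioned between 1-octanol and freshly prepared phosphate buffer by shake flask, and the result expressed as log Poct/water.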

[5] = tested on: MT; test: Blocking biodistribution with cold MPC-6827; assay type: in vivo, male white mice
Procedure, shortened: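 This was a blocking biodistribution. Unlabelled test compound (5 mg/kg iv) was given 20 min before tail-vein injection of the [11C] tracer at 100 ± 20 μCi in 10% ethanol–saline, with no anaesthesia. Tissues were harvested at 30 min, gamma-counted and expressed as %ID/g, with n = 3. Specific binding was taken from blocked versus baseline uptake.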

[6] = tested on: brain MT; test: microPET imaging in rats; assay type: in vivo; conditions: male Sprague—Dawley rats, n = 2
Procedure, shortened: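 Anaesthetised Sprague–Dawley rats (n = 2) were transmission-scanned on a Trifoil PET/CT. The [11C] tracer (100 ± 20 μCi) was injected into the tail vein and acquired for 60 min. Reconstruction used attenuation correction, Fourier rebinning and filtered back-projection, and images were summed over 0–60 min.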

[7] = biological target: all other tested biogenic brain receptors, transporters, enzymes, and protein targets; test: NIMH-PDSP binding affinity panel; conditions: all other tested targets except H4R and σ1R
[8] = biological target: mGluR; test: NIMH-PDSP binding affinity panel; conditions: read-out: affinity, metabotropic glutamate receptors
[9] = biological target: β1–3; test: NIMH-PDSP binding affinity panel; conditions: read-out: affinity
[10] = biological target: 5-HT2A-2C; test: NIMH-PDSP binding affinity panel; conditions: read-out: affinity
[11] = biological target: σ2 (Homo sapiens, UniProt Q5BJF2); test: NIMH-PDSP binding affinity panel
[12] = biological target: oxytocin (Homo sapiens, UniProt P30559); test: NIMH-PDSP binding affinity panel
[13] = biological target: 5-HT1A-1E; test: NIMH-PDSP binding affinity panel; conditions: read-out: affinity
[14] = biological target: MDR1 (Homo sapiens, UniProt P08183); test: NIMH-PDSP binding affinity panel
[15] = rodents, blood; cited from earlier work
[16] = biological target: NMΔA; test: NIMH-PDSP binding affinity panel; conditions: read-out: affinity
[17] = biological target: Ca+ channel; test: NIMH-PDSP binding affinity panel; conditions: read-out: affinity
[18] = biological target: BZP (benzodiazepine); test: NIMH-PDSP binding affinity panel; conditions: read-out: affinity
[19] = biological target: M (muscarinic); test: NIMH-PDSP binding affinity panel; conditions: read-out: affinity
[20] = biological target: A (adenosine); test: NIMH-PDSP binding affinity panel; conditions: read-out: affinity
[21] = biological target: D1-D5; test: NIMH-PDSP binding affinity panel; conditions: read-out: affinity; D1-D5 dopamine
[22] = biological target: NET (Homo sapiens, UniProt P23975); test: NIMH-PDSP binding affinity panel
[23] = biological target: VMAT 1,2; test: NIMH-PDSP binding affinity panel; conditions: read-out: affinity; VMAT 1,2, vesicular monoamine transporter
[24] = biological target: KA (kainate); test: NIMH-PDSP binding affinity panel; conditions: read-out: affinity
[25] = biological target: EP (prostanoid receptors); test: NIMH-PDSP binding affinity panel; conditions: read-out: affinity
[26] = biological target: KOP (Homo sapiens, UniProt P41145); test: NIMH-PDSP binding affinity panel
[27] = biological target: CB1, CB2; test: NIMH-PDSP binding affinity panel; conditions: read-out: affinity; CB1, CB2 cannabinoid
[28] = biological target: 5-HT3-7; test: NIMH-PDSP binding affinity panel; conditions: read-out: affinity
[29] = biological target: HERG (Homo sapiens, UniProt Q12809); test: NIMH-PDSP binding affinity panel
[30] = over 100 cancer patients including GBM; cited from earlier work
[31] = biological target: SERT (Homo sapiens, UniProt P31645); test: NIMH-PDSP binding affinity panel
[32] = tested on: cancer animal models; conditions: variety of cancer animal models; cited from earlier work
[33] = biological target: smoothened (Homo sapiens, UniProt Q99835); test: NIMH-PDSP binding affinity panel
[34] = biological target: Na + channel; test: NIMH-PDSP binding affinity panel; conditions: read-out: affinity
[35] = biological target: NT (neurotrophin); test: NIMH-PDSP binding affinity panel; conditions: read-out: affinity
[36] = biological target: H1 (Homo sapiens, UniProt P35367); test: NIMH-PDSP binding affinity panel
[37] = biological target: NK (neurokinin); test: NIMH-PDSP binding affinity panel; conditions: read-out: affinity
[38] = biological target: DOR (Homo sapiens, UniProt P41143); test: NIMH-PDSP binding affinity panel
[39] = biological target: α2A-2C; test: NIMH-PDSP binding affinity panel; conditions: read-out: affinity
[40] = biological target: NOP (Homo sapiens, UniProt P41146); test: NIMH-PDSP binding affinity panel
[41] = biological target: DAT (Homo sapiens, UniProt Q01959); test: NIMH-PDSP binding affinity panel
[42] = biological target: PBR (Homo sapiens, UniProt P30536); test: NIMH-PDSP binding affinity panel
[43] = biological target: GABA; test: NIMH-PDSP binding affinity panel; conditions: read-out: affinity
[44] = biological target: PKC; test: NIMH-PDSP binding affinity panel; conditions: read-out: affinity, protein kinase C
[45] = biological target: α1A-1C; test: NIMH-PDSP binding affinity panel; conditions: read-out: affinity
[46] = biological target: AMPA; test: NIMH-PDSP binding affinity panel; conditions: read-out: affinity
[47] = biological target: I; test: NIMH-PDSP binding affinity panel; conditions: read-out: affinity
[48] = 30 min, MPC-6827 5 mg/kg iv 20 min prior to radioligand, n = 3

MDR1, sequence (P08183 whole entry, species assumed): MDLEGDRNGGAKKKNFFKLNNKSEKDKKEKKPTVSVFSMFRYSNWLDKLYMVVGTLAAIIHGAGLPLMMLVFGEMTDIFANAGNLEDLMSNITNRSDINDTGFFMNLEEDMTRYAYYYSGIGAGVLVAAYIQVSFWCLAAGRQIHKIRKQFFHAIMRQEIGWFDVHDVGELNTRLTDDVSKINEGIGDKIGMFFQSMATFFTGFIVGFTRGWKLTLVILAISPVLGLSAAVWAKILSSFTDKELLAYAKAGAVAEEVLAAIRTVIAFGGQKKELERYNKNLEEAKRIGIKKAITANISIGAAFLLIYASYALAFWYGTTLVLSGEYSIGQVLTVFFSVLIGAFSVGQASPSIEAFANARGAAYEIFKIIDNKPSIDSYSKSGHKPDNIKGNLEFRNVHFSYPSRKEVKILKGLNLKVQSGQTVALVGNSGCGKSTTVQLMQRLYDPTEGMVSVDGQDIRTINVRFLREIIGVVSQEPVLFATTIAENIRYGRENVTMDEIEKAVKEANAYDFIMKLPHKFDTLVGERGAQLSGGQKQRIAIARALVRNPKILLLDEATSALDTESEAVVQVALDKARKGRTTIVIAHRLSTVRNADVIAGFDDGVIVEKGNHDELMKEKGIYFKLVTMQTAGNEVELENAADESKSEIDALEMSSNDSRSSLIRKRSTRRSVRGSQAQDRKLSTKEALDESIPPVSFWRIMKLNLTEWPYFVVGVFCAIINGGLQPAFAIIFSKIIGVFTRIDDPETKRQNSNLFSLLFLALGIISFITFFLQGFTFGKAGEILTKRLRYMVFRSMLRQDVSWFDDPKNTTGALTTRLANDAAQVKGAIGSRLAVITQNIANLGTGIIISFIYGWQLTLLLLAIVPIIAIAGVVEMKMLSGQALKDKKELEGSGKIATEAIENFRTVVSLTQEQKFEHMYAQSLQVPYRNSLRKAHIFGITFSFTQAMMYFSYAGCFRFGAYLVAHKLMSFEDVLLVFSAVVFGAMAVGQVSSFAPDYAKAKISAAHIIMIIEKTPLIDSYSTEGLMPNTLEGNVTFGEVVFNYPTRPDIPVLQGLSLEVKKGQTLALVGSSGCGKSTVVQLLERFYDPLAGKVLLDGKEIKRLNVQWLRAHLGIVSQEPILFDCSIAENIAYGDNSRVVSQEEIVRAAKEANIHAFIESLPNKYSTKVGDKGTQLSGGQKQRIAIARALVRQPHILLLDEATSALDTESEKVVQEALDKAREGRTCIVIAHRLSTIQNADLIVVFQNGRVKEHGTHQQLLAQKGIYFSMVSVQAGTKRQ
H1, sequence (P35367 whole entry): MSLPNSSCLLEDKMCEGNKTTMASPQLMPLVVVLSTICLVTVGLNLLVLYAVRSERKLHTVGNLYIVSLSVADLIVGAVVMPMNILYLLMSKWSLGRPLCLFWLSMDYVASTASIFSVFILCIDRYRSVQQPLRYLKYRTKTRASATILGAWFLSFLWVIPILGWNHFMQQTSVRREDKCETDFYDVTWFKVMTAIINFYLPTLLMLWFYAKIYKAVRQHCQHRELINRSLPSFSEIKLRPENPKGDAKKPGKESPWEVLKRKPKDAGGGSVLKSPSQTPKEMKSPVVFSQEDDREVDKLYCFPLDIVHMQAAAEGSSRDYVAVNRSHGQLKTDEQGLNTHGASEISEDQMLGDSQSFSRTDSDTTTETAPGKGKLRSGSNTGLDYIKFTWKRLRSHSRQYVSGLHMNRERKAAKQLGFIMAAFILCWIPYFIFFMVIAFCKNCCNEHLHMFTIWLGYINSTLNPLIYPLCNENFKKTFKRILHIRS
DOR, sequence (P41143 whole entry): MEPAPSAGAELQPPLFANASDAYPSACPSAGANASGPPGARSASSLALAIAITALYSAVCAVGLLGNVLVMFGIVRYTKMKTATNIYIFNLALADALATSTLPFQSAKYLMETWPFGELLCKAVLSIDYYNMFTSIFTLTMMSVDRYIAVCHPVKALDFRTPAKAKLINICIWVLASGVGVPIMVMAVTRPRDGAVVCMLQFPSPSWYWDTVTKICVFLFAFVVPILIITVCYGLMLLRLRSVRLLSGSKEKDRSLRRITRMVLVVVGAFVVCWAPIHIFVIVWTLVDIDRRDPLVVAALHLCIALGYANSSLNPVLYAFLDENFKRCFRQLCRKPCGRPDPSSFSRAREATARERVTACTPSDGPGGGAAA
KOP, sequence (P41145 whole entry): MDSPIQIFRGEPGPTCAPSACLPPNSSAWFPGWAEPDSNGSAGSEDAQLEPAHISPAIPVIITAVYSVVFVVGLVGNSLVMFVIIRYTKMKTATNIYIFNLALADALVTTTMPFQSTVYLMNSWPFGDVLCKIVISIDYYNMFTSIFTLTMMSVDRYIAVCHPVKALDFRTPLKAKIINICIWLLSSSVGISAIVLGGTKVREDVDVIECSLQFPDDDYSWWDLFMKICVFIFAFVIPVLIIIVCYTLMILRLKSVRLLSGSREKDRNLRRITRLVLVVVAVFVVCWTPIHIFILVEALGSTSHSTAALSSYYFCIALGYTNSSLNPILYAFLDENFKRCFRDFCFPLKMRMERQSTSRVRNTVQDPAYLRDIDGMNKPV
smoothened, sequence (Q99835 28-787): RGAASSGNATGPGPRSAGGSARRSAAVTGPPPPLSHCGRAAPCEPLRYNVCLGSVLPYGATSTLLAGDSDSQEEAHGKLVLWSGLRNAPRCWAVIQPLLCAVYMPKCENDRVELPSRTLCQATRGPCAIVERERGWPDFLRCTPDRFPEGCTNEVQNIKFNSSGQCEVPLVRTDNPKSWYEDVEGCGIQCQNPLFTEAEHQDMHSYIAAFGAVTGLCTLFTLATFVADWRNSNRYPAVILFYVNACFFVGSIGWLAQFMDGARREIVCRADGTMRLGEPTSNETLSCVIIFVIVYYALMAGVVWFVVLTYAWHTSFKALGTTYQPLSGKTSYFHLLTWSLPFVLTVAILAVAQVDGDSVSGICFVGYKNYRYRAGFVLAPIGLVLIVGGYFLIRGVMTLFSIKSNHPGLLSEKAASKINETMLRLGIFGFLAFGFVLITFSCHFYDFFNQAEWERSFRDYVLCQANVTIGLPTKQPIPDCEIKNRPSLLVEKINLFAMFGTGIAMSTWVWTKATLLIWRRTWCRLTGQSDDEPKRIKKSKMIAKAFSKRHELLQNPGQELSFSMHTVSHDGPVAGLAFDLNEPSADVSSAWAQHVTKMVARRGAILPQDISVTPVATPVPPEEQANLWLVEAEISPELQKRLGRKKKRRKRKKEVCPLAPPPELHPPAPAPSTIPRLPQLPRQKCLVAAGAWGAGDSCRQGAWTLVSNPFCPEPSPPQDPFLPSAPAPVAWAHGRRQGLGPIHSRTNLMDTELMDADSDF
NET, sequence (P23975 whole entry): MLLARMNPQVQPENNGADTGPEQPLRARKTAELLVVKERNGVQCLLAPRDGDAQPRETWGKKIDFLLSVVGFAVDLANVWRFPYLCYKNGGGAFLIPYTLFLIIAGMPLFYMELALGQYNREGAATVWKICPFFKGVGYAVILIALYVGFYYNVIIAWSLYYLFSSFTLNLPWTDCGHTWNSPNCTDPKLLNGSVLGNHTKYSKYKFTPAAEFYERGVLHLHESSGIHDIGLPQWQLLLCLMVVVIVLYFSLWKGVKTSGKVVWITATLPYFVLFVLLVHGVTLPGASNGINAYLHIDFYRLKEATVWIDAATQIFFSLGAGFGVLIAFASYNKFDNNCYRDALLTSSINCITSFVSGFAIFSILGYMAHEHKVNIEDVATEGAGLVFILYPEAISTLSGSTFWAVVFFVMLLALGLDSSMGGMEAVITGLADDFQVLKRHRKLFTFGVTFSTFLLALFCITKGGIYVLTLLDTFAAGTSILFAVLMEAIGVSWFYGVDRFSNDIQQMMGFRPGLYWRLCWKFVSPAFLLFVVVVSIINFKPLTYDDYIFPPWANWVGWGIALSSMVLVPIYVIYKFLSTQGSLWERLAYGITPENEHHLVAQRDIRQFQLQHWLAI
HERG, sequence (Q12809 whole entry): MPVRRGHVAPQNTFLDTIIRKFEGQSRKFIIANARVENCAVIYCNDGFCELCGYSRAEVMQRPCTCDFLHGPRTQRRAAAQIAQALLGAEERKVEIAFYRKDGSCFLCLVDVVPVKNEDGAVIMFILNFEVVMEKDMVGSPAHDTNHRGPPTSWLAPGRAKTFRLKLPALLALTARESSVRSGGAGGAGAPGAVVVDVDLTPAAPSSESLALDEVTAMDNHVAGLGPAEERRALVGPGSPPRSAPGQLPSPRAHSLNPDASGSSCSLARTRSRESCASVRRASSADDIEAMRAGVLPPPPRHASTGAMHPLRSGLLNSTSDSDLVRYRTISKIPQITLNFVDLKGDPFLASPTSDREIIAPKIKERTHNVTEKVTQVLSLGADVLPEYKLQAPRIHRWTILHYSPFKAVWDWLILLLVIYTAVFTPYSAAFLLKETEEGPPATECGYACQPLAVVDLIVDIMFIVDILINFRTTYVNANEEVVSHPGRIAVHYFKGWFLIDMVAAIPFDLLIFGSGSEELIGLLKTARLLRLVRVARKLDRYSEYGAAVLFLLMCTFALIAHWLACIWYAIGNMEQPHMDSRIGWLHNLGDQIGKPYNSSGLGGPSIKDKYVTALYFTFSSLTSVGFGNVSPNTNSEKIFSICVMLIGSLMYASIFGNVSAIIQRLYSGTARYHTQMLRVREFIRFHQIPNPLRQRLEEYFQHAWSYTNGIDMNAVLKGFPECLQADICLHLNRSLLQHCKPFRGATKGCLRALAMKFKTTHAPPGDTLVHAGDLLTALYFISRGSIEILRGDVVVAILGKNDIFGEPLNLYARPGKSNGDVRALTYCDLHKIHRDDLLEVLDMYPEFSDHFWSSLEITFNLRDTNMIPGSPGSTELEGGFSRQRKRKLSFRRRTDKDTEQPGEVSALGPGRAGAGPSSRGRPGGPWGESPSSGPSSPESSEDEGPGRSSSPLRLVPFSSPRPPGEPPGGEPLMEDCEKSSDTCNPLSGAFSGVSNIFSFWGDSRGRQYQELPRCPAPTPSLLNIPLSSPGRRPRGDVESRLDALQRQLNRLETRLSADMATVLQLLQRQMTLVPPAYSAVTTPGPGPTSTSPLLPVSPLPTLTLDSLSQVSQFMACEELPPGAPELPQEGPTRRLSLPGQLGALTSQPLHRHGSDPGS

With `Cc1nc(N(C)c2ccc(O[11CH3])cc2)c2ccccc2n1` [[^11C]MPC-6827] the “BBB penetration and brain retention (microPET)” value ([1]; athymic nude male mice, n = 3, 0–60 min) was “penetrates the BBB and shows excellent retention in mouse brain”, the “radioligand binding in thyroid or salivary gland during blocking (microPET)” value ([1]; blocking with 5 mg/kg MPC-6827, mice) was “displaced” and the “blocking of brain activity (microPET)” value ([1]; iv 5 mg/kg unlabeled MPC-6827, n = 3) was “substantially blocked”. For the same compound, the stability in formulation [2] was “stable”, the “time of peak brain activity” value [3] was 5 min and the “log Poct/water” value [4] was 3.8. For the same compound, the “specific binding in brain” value [5, 48] was 70%, the “specific binding in heart” value [5, 48] was 16% and the “specific binding in lungs” value [5, 48] was 30%. The “specific binding in muscles” value [5, 48] was 60%, the “specific binding in pancreas” value [5, 48] was 20% and the “specific binding in the rest of the tested regions” value ([5]; 30 min, regions other than brain, muscles, spleen, lungs, pancreas, heart) was “no significant specific binding”. For the same compound, the “displacement of kidney and liver binding” value ([5]; blocking with cold MPC-6827, mice) was “not displaced”, the “ratio of specific to nonspecific binding in brain relative to muscle” value ([5]; brain vs muscle, Figure 1B) was 10 times and the “BBB penetration and brain retention (microPET)” value [6] was “BBB penetration and excellent retention”.

With `COc1ccc(N(C)c2nc(C)nc3ccccc23)cc1` [MPC-6827] the Ki [7] was > 10 µM, the Ki [8] was > 10 µM and the Ki [9] was > 10 µM. The Ki [10] was > 10 µM, the Ki [11] was > 10 µM and the Ki [12] was > 10 µM. For the same compound, the Ki [13] was > 10 µM, the Ki [14] was > 10 µM and the plasma binding [15] was 98.2%. The Ki [16] was > 10 µM, the Ki [17] was > 10 µM and the Ki [18] was > 10 µM. The Ki [19] was > 10 µM, the Ki [20] was > 10 µM and the Ki [21] was > 10 µM. For the same compound, the Ki [22] was > 10 µM, the Ki [23] was > 10 µM and the Ki [24] was > 10 µM. The Ki [25] was > 10 µM, the Ki [26] was > 10 µM and the Ki [27] was > 10 µM. The Ki [28] was > 10 µM, the Ki [29] was > 10 µM and the “safety in human subjects” value [30] was “proven to be safe”. For the same compound, the Ki [31] was > 10 µM, the “tumor growth in cancer animal models” value [32] was “suppression of tumor growth” and the Ki [33] was > 10 µM. For the same compound, the Ki [34] was > 10 µM, the Ki [35] was > 10 µM and the Ki [36] was > 10 µM. For the same compound, the Ki [37] was > 10 µM, the Ki [38] was > 10 µM and the Ki [39] was > 10 µM. The Ki [40] was > 10 µM, the Ki [41] was > 10 µM and the Ki [42] was > 10 µM. For the same compound, the Ki [43] was > 10 µM, the Ki [44] was > 10 µM and the Ki [45] was > 10 µM. The Ki [46] was > 10 µM and the Ki [47] was > 10 µM.
